Compounds with a hit are over-represented: about 1.8% of the library has one in this group of screens.
M4 ag: agonists of human muscarinic M4 receptor (CHRM4); activation, % at 3 µM; AID 624127; hit rate 0.14% among 360,000; P08173; CHO-K1 hM4/Gqi5, Fluo-8 calcium fluorescence; vehicle 0%, full acetylcholine response 100%;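 active = activation above the run mean over all test wells plus 3 SD, cut at about 32% in these data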;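 note: peak over basal fluorescence ratio per well then scaled between controls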
Target sequence (P08173 whole entry, looked up): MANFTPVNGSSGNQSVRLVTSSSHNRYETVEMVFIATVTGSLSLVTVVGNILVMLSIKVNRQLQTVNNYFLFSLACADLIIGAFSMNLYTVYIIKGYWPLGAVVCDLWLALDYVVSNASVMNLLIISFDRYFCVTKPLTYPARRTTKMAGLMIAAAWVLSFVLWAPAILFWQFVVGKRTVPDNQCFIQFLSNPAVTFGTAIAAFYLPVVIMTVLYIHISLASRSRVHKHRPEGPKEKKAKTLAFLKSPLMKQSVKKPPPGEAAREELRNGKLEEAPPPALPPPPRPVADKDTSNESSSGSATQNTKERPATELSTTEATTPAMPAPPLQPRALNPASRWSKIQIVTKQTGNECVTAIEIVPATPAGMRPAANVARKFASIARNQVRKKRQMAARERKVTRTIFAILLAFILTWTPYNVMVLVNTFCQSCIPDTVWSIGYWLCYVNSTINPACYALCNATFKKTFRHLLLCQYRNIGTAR
CHRM4 antagonist: antagonists of human muscarinic M4 receptor (CHRM4) | P08173 | hit rate 0.73% among 360,000 | AID 624125 | CHO-hM4 cells, ACh EC80, Fluo-8 calcium fluorescence | inhibition, % at 3 µM;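 active = inhibition above its plate's cutoff, the mean inhibition of sample wells plus 3 SD, cut at about 27% in these data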
CHRM5 agonist: agonists of human muscarinic M5 receptor (CHRM5); hit rate 0.19% among 360,000; activation, % at 3 µM; AID 624037; P08912; CHO-K1 hM5 cells, Fluo-8 calcium fluorescence; 0% DMSO wells, 100% maximal acetylcholine response;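 active = activation above the run's mean over test compounds plus 3 SD, cut at about 23% in these data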;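 note: signal is peak over basal fluorescence ratio across the kinetic read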
CHRM5 PAM: CHRM5 positive allosteric modulation; P08912; CHO-K1 hM5, Fluo-8 calcium, ACh EC20 PAM; 0% = ACh EC20, 100% = ACh EC100; activation, % at 3 µM; hit rate 0.3% among 360,000; AID 624038;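 active = activation above the run cutoff, the mean activation of all test compounds plus 3 SD, cut at about 18% in these data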
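System: CHO-K1 cell line with stable human muscarinic M5 receptor expression | Also added: EC20 acetylcholine as agonist stimulus | Compound: One concentration, 3 µM final (nominal) | Timing: Fluo-8 loading 80 min at 37 °C plus 30 min room temperature | Measured by: Fluo-8 calcium dye fluorescence, kinetic read | Read-out basis: % activation, ACh-normalized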
CHRM5 antagonist: blocks acetylcholine activation of human M5 receptor | inhibition, % at 3 µM | P08912 | hit rate 0.59% among 360,000 | CHO-hM5 cells, Fluo-8 calcium fluorescence, ACh EC80;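 active = inhibition above a per-plate cutoff, the mean of that plate's test compounds plus 3 SD, cut at about 27% in these data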
M4 PAM: potentiates acetylcholine response at human M4 receptor; hit rate 0.4% among 360,000; P08173; activation, % at 3 µM; CHO-K1 hM4/Gqi5, Fluo-8 calcium fluorescence, ACh EC20; 0% = ACh EC20, 100% = maximal ACh; AID 624126;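 active = activation above its plate's cutoff, the mean activation of sample wells plus 3 SD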
Of the large screens only hits and unclear results are named; the others gave an inactive call.

O=C(CN1C(=O)c2ccccc2C1=O)NC(Cc1ccccc1)C(=O)O (stereo not given)	none
Cc1ccc(CCNC(=O)CN2CCN(Cc3ccccc3F)C2=O)cc1	M4 PAM 30
COc1ccc(CCNC(=O)Nc2nc(C(N)Cc3ccccc3)cs2)cc1OC (stereo not given)	none
CCn1c2ccccc2c2nnc(SCCN3CCCCC3)nc21	CHRM4 antagonist 28
O=C(Nc1ccc(Cl)cc1)N1CCC(c2nc(-c3ccc(F)cc3)no2)CC1	CHRM5 antagonist 47
CCCCCc1c(-c2ccc(OC)cc2)ncn1CCc1ccccc1OC	CHRM4 antagonist 34
CC(NC(=O)Nc1ccc(Cl)c(Cl)c1)C(c1ccccc1)N1CCOCC1 (stereo not given)	M4 ag 73, CHRM5 antagonist 31
N#Cc1c(N)c(C#N)c(-c2ccc(O)cc2)c2c1CCCC2	none
COc1cccc(CNC(=O)c2ccc(C)c(S(=O)(=O)N3CCCCC3)c2)c1	none
CCOC(=O)[C@]12CCC=C1N(Cc1ccc3c(c1)OCO3)C(=O)[C@H](CC(=O)NCc1ccccc1)C2	none
Cc1cc(C)nc(NC2=NCC(=O)N2c2cc(Cl)cc(Cl)c2)n1	none
CC(C)c1ccc(-c2nn(-c3ccccc3)cc2C(=O)NCC2CCCO2)cc1 (stereo not given)	none
C[C@@H]1C2CC(C/C2=N\NC(=O)c2ccncc2)C1(C)C (stereo not given in full)	CHRM5 PAM 38.9
CC(=O)C1=C(c2ccccc2)NC(=S)NC1c1ccc(O)c(O)c1 (stereo not given)	CHRM5 PAM 26
COCCCOc1ccnc(CS(=O)c2nc3ccccc3[nH]2)c1C (stereo not given)	none
CCCCCc1ccc(OCCOCCn2c[n+](C)c3ccccc32)c(CCCCC)c1	CHRM4 antagonist 58
CCOC(=O)CSc1nc(C)nc2c1sc1nc(C)c(C(C)=O)c(-c3ccc(OC)cc3)c12	M4 PAM 20
CC1(C(=O)O)COC(c2ccc(Cl)cc2)OC1 (stereo not given)	none
COC(=O)CNC(=O)CSc1ccccn1	none
CCOC(=O)N1CCN(c2nc3ccc(C(=O)c4ccccc4)cc3n3cnnc23)CC1	M4 PAM 31
Fc1ccc(Nc2nc(-c3ccncc3)nc3ccccc23)cc1	M4 PAM 24
CC(C)NC(=O)CCCc1ccccc1	M4 PAM 29
COc1ccc(NC2=CC(c3cccc(OC)c3)N(c3ccc(OC)cc3)C2=O)cc1 (stereo not given)	CHRM5 antagonist 50
COc1ccc(OC)c(-c2csc(NC(=O)Cc3ccccc3OC)n2)c1	none
CN1/C(=C/C(=O)CSc2ccccc2C(=O)O)C(C)(C)c2ccccc21	none
CCOC(=O)CC(NC(=O)c1ccco1)c1ccc(OC)cc1 (stereo not given)	CHRM5 PAM 21
CCn1c(=O)c([N+](=O)[O-])c(N2CCOCC2)c2ccccc21	none
CCCCc1c(-c2ccccc2)ncn1CCc1ccccc1OC	none
Cc1ccc(NC(=O)N2CCc3ccccc3C2)c(C)c1	M4 PAM 19
CCCCn1c(N)c(N(CC(C)C)C(=O)c2cccc(S(=O)(=O)N3CCCCCC3)c2)c(=O)[nH]c1=O	none
CCOC(=O)c1cc(-c2ccccc2)sc1NC(=O)C(C)OC(=O)c1cccc(S(=O)(=O)N(C)C)c1 (stereo not given)	CHRM5 PAM 20
COc1ccc2[nH]c(=O)c(CN(Cc3cccs3)S(=O)(=O)c3c(C)ccc4nsnc34)cc2c1	CHRM4 antagonist 32.3
Cc1ccc(N/C(N)=N/c2nc(C)cc(C)n2)cc1	none
CC(O)(c1cccnc1)c1nc(-c2cccc(C#N)c2)cs1 (stereo not given)	M4 PAM 19

Source: PubChem BioAssay (The Scripps Research Institute Molecular Screening Center)
